Data: PMC4143770 (Scientific Reports, 2014)
Residue numbers refer to the chain shown, from its start. pKi: −log10 of the molar value.

Tests used:
[1] = tested on: glycoconjugate-lytic β-GlcNAcases from plant and human; settings: cited from earlier work
[2] = target: HsHex (human glycoconjugate-lytic β-GlcNAcase) (Homo sapiens, UniProt P07686); experiment: Inhibition of HsHex, pNP-β-GlcNAc substrate, Dixon plots; format: biochemical
[3] = target: T1, OfHex1 (chitinolytic β-GlcNAcase) (Ostrinia furnacalis, UniProt Q06GJ0); experiment: Inhibition of OfHex1, pNP-β-GlcNAc substrate, Dixon plots; format: biochemical
T1 sequence (Q06GJ0 23-594): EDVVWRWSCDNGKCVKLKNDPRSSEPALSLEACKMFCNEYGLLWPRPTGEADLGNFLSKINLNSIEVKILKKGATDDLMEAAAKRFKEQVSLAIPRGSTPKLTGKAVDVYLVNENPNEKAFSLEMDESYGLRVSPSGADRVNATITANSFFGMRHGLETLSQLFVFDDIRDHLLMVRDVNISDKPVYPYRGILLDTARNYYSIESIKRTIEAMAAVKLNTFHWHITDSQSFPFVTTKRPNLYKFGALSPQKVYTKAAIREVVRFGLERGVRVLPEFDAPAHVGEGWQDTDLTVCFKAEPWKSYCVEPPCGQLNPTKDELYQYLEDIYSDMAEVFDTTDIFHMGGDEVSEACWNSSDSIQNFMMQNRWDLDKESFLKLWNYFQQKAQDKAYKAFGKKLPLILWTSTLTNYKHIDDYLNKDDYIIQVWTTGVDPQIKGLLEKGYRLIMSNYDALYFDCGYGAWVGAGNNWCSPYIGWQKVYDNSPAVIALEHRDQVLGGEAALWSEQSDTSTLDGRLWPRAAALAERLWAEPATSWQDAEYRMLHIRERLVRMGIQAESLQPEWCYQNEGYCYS
Summary of the method: (§1)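 Recombinant O. furnacalis OfHex1, recombinant S. marcescens SmChb and purchased T. viride TvHex were assayed at 25°C with pNP-β-GlcNAc in 20 mM sodium phosphate, pH 6.0. After incubation, 0.5 M Na2CO3 was added and A405 measured. Ki used substrate at 0.075, 0.125 and 0.2 mM and an enzyme-specific inhibitor range. Ki and inhibition type came from linear Dixon-plot fitting.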

OfHex1 (W490A) = target: T2, OfHex1 (W490A) (Ostrinia furnacalis, UniProt Q06GJ0, W490A); experiment: Inhibition of mutant OfHex1-W490A; format: biochemical
T2 sequence (Q06GJ0 23-594 W490A): T1 sequence (Q06GJ0 23-594) with W468A
Summary of the method: (§2)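 Purchased bovine Hex, recombinant O. furnacalis OfHex2 and the OfHex1 W490A mutant were assayed at 25°C with pNP-β-GlcNAc. Reactions were stopped with 0.5 M Na2CO3 and A405 was recorded. Where Ki was determined, substrate was 0.075, 0.125 and 0.2 mM, with values from linear Dixon-plot fits. W490A was also tested at 100 µM inhibitor.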

[4] = tested on: OfHex2 (glycoconjugate-lytic β-GlcNAcase); experiment: Inhibition of OfHex2; format: biochemical, O. furnacalis
Summary of the method: as §2

[5] = tested on: CeHex (glycoconjugate-lytic β-GlcNAcase); experiment: Inhibition of CeHex; format: biochemical, Canavalia ensformis
[6] = tested on: BoHex (glycoconjugate-lytic β-GlcNAcase); experiment: Inhibition of BoHex; format: biochemical, bovine
Summary of the method: as §2

[7] = target: T3, SmChb (chitinolytic β-GlcNAcase) (Serratia marcescens, UniProt Q54468); experiment: Inhibition of SmChb; format: biochemical
T3 sequence (Q54468 28-885): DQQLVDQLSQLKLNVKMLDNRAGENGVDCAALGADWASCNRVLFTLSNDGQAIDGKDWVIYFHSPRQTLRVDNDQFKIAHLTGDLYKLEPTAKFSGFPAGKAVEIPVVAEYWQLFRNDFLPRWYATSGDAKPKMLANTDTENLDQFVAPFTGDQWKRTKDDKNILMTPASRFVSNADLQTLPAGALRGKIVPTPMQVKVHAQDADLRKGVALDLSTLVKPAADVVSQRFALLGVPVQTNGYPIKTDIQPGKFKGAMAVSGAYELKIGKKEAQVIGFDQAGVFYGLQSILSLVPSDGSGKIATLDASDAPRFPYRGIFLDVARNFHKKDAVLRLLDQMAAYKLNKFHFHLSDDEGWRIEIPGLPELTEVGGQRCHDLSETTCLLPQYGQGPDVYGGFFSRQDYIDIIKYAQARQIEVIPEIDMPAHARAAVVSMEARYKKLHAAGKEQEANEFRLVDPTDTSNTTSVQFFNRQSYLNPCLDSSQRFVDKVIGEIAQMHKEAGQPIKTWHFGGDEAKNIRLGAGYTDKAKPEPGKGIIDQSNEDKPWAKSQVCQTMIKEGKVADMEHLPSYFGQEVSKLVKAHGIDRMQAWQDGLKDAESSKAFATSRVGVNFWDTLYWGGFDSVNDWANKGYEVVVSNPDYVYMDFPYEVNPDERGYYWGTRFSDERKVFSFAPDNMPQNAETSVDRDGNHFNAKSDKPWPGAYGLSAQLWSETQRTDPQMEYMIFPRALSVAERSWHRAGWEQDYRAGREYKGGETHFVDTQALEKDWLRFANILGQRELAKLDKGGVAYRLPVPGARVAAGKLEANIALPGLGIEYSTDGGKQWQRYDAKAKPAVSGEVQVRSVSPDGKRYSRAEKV
Summary of the method: as §1

[8] = target: T4, SpHex (chitinolytic β-GlcNAcase) (Streptomyces plicatus, UniProt O85361); experiment: Inhibition of SpHex; format: biochemical
T4 sequence (O85361 1-506): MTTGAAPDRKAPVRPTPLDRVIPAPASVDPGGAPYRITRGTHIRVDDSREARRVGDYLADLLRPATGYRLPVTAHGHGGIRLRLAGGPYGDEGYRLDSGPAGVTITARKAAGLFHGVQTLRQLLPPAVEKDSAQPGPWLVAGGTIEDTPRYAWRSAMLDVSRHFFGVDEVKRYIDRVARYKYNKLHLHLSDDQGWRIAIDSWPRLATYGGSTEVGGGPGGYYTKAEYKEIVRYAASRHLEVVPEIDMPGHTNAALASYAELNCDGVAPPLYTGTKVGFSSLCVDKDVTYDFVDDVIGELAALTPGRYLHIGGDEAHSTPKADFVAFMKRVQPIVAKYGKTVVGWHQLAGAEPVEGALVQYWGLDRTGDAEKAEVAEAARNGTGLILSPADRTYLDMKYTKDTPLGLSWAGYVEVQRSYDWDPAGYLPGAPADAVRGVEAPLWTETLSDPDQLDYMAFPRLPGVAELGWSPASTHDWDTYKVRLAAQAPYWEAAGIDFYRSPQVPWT

[9] = target: TvHex (chitinolytic β-GlcNAcase); experiment: Inhibition of TvHex; format: biochemical, Trichoderma viride; settings: read-out: Ki for TvHex; pNP-β-GlcNAc, pH 6.0
Summary of the method: as §1

Sequence of HsHex (human glycoconjugate-lytic β-GlcNAcase) (P07686 122-311 limits assumed): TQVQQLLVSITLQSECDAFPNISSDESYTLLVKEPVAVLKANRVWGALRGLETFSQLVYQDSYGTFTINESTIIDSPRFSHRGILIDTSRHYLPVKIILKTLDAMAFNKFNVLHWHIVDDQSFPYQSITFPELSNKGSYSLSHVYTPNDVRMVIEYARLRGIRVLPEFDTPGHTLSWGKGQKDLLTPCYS
Sequence of HsHex (human glycoconjugate-lytic β-GlcNAcase) (P07686 315-556 limits assumed): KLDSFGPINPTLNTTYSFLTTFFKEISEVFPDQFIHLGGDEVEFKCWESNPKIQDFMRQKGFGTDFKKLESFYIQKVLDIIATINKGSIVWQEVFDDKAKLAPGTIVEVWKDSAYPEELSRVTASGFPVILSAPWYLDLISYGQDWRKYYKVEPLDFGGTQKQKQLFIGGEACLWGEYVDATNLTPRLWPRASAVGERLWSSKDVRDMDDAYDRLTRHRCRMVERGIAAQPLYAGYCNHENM

Row | Compound | Activity toward glycoconjugate-lytic β-GlcNAcases from plant and human [1] | pKi [2] | Inhibition of HsHex at 100 µM ([2]; 100 µM) | pKi [3] | Type of inhibition toward OfHex1 (Dixon plots) [3] | Increment in inhibitory activity against OfHex1 compared to Q1 ([3]; Q2 versus Q1, from Ki) | pKi (OfHex1 (W490A)) | Inhibition of OfHex2 [4] | Inhibition of CeHex [5] | Inhibition of BoHex [6] | pKi [7] | pKi [8] | pKi [9] | Type of inhibition toward HsHex (Dixon plots) ([2]; Dixon plots) | Inhibition of OfHex1-W490A at 100 µM (OfHex1 (W490A); 100 µM)
1 | CC(=O)NC1C(O)O[C@H](CO)[C@@H](O[C@@H]2O[C@H](CO)[C@@H](O[C@@H]3O[C@H](CO)[C@@H](O[C@H]4O[C@H](CO)[C@@H](O)[C@H](O)[C@H]4[N+](C)(C)C)[C@H](O)[C@H]3NC(C)=O)[C@H](O)[C@H]2NC(C)=O)[C@@H]1O (stereo partly shown) [TMG-chitotriomycin] | not active |  |  |  |  |  |  |  |  |  |  |  |  |  | 
2 | Cc1nnc(CNCCN2C(=O)c3cccc4c(N(C)C)ccc(c34)C2=O)s1 [Q2, 6-(dimethylamino)-2-(2-(((5-methyl-1,3,4-thiadiazol-2-yl)methyl)amino)ethyl)-1H-benzo[de]isoquinoline-1,3(2H)-dione] |  | < 4.00 | does not inhibit | 6.51 | competitive | 13 fold | < 4.00 | does not inhibit | does not inhibit | does not inhibit | 5.08 | 4.13 | 4.60 |  | 
3 | Cc1nnc(CNCCN2C(=O)c3cccc4cccc(c34)C2=O)s1 [Q1, 2-(2-(((5-methyl-1,3,4-thiadiazol-2-yl)methyl)amino)ethyl)-1H-benzo[de]isoquinoline-1,3(2H)-dione] |  | 5.67 |  | 5.37 | competitive inhibitor |  | < 4.00 |  |  |  |  |  |  | competitive inhibitor | could not inhibit
